The values that follow come from ChEMBL document CHEMBL1138747, “Synthesis and structure--activity relationship in a class of indolebutylpiperazines as dual 5-HT(1A) receptor agonists and serotonin reuptake inhibitors” (J Med Chem, 2004).

The structures appear in SMILES notation. Where “and” joins values, the source holds several entries; their conditions need not be identical. Equal values may be shown once.

Experiment [1] in a line: Inhibition of histamine H1 receptor.
Experiment [2] is described as follows: Inhibition of histamine H2 receptor.
Experiment [3] deals with 5-hydroxytryptamine receptor 6 (Rattus norvegicus, UniProt P31388). As to the kind of experiment: Inhibition of rat hydroxytryptamine 6 receptor.
Experiment [4] has as its target T1, 5-hydroxytryptamine receptor 2C (Rattus norvegicus, UniProt P08909).
T1 sequence (P08909 whole entry): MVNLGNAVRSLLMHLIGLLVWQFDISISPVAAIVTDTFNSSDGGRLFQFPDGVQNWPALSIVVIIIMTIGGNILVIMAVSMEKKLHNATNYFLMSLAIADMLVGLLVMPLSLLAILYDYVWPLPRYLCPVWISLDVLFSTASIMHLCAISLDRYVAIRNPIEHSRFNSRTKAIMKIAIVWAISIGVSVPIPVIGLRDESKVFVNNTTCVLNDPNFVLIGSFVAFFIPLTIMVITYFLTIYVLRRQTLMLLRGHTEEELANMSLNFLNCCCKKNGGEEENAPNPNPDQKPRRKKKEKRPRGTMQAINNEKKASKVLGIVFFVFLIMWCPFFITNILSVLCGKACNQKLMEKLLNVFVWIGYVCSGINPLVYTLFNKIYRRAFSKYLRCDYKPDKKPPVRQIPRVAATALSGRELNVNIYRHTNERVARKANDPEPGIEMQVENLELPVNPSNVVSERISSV
As to the kind of experiment: Inhibition of rat hydroxytryptamine 2C receptor.

The subject of another experiment is Rattus norvegicus. Nature of the experiment: Dose required to inhibit ultrasonic vocalisation on subcutaneous administered. Particulars: sc, read-out: ID50 (the source's name). It is filed as functional. A digest of the protocol:
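Rat ultrasonic vocalization test. In a priming session, up to 10 grid-floor shocks were given (1.8 mA, 0.3 s, 20 s apart). Rats not vocalizing on three consecutive trials were excluded. Next day, rats were tested 2 h after dosing: five shocks, then vocalization duration recorded over 3 min. ID50 (dose for half-maximal inhibition) came from dose–response curves.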

Experiment [5] in a line: Inhibition of kappa opioid receptor.
Another experiment deals with T2, D(4) dopamine receptor (Rattus norvegicus, UniProt P30729).
T2 sequence (P30729 whole entry): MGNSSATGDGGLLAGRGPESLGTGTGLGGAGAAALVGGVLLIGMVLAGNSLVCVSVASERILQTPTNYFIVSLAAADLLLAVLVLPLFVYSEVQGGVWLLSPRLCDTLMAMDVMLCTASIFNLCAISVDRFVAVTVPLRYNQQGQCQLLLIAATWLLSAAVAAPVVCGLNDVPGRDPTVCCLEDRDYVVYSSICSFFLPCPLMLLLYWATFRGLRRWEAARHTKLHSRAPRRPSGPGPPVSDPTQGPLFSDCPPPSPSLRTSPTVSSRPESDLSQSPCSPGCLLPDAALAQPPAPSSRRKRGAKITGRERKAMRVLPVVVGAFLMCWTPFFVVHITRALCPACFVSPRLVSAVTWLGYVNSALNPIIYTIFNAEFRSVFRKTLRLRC
As to the kind of experiment: Inhibition of rat dopamine D4 receptor.

For the next experiment, the target named is D(3) dopamine receptor (Rattus norvegicus, UniProt P19020). Nature of the experiment: Inhibition of rat dopamine D3 receptor.
The target of experiment [6] is T3, Serotonin 3 (5-HT3) receptor (Rattus norvegicus, UniProt P35563+Q9JJ16).
T3 sequence (P35563 whole entry): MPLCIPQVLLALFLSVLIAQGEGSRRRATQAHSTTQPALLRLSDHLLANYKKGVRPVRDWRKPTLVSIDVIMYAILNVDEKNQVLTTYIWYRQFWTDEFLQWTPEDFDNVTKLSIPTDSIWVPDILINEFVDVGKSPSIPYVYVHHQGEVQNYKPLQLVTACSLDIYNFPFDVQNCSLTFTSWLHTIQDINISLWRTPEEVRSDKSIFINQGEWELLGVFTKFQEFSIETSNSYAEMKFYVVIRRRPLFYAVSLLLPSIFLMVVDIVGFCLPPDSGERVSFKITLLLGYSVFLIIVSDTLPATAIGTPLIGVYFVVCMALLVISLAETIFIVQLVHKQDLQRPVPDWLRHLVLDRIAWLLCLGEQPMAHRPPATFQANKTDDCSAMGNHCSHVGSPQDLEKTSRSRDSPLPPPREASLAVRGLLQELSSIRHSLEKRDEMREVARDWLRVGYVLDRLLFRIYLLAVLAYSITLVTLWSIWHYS
T3 sequence (Q9JJ16 whole entry): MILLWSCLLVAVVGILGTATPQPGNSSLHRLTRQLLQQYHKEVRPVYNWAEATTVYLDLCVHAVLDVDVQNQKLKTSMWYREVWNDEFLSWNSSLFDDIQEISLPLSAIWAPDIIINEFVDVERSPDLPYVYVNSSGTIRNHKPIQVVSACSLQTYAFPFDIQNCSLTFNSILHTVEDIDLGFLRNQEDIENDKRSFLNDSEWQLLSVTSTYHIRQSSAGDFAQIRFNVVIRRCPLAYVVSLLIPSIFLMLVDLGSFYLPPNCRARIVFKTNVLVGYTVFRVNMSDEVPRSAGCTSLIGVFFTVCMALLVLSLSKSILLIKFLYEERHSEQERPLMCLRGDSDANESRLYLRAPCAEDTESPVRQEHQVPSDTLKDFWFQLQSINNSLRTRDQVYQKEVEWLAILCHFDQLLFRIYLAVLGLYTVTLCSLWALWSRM
As to the kind of experiment: Inhibition against rat hydroxytryptamine 3 receptor. It is filed as protein-complex assay.

A further experiment has as its target D(2) dopamine receptor (Rattus norvegicus, UniProt P61169). Nature of the experiment: Displacement of [3H]spiperone from dopamine D2 receptor of rat striatal membranes. It counts as cell membranes, Membrane. The method, boiled down:
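IC50 from 5–10 compound concentrations, each in triplicate, taken as the concentration (nM) giving 50% inhibition of specific radioligand binding.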

Chain of D(2) dopamine receptor (P61169 whole entry): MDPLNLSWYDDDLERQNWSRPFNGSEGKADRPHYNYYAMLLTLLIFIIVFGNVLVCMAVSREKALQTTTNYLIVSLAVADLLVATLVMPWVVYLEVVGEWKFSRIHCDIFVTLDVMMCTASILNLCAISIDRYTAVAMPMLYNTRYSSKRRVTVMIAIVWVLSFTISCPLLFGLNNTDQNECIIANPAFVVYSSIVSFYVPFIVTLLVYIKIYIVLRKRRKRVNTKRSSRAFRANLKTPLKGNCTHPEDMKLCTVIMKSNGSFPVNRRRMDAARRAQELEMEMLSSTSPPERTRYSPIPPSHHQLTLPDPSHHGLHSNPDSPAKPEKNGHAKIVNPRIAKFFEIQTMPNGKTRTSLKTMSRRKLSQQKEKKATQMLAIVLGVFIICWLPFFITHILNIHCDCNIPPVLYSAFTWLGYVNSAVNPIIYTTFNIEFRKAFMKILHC
Chain of D(3) dopamine receptor (P19020 whole entry): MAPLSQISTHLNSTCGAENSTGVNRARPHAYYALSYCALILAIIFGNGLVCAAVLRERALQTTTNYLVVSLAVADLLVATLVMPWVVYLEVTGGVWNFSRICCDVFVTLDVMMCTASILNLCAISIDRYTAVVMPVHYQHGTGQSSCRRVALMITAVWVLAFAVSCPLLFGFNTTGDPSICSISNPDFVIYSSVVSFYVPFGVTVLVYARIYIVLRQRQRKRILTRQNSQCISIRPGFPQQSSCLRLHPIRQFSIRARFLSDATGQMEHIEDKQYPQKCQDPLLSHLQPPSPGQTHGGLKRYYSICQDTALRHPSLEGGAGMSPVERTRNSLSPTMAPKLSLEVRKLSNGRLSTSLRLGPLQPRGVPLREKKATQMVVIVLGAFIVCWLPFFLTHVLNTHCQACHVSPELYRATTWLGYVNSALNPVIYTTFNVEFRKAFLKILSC
Chain of 5-hydroxytryptamine receptor 6 (P31388 whole entry): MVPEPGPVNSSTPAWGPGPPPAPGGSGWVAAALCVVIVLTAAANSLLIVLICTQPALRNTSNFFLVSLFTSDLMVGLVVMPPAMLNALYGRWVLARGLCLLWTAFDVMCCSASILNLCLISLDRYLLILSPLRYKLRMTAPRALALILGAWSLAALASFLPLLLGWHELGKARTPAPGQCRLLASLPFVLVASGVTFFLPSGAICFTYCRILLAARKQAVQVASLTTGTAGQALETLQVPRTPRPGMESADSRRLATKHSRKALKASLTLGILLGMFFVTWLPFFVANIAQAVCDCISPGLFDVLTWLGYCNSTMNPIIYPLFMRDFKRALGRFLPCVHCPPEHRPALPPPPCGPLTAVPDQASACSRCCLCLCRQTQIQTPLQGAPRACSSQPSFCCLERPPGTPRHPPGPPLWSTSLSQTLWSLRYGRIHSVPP

Regarding `N#Cc1ccc2[nH]cc(CCCCN3CCN(c4ccc5oc(C(N)=O)cc5c4)CC3)c2c1` [VILAZODONE], the IC50 is 0.317 µM in experiment [1]; greater than 1 µM in experiment [2]; 3 µM in [3]; 2 µM in [4]; greater than 1 µM in [5]; 3.4 µM at D(4) dopamine receptor. For the same compound, the IC50 against D(3) dopamine receptor was 0.071 µM; in experiment [6], 4.3 µM; at D(2) dopamine receptor it was 0.095 µM and 0.666 µM. For the same compound, in the experiment with Rattus norvegicus, the ED50 turned out to be 4 mg/kg.
